In general, EC50 refers to the concentration at which the effect is half-maximal. A word on the CC50: it is the concentration at which the toxic effect on the cells reaches its halfway point. Low values mean harm at low concentration, high ones better tolerance by the cells.

In brackets after ≈: the same amount, converted by molar mass. Bounds are passed on as bounds.

This is an account of results in ChEMBL document CHEMBL2040755, “Diverse combinatorial design, synthesis and in vitro evaluation of new HEPT analogues as potential non-nucleoside HIV-1 reverse transcription inhibitors” (Eur J Med Chem, 2012).

Data set [1] deals with Human immunodeficiency virus 1. The data set can be described thus: Antiviral activity against HIV1 NL4-3 infected in human MT4 cells assessed as inhibition of virus-induced cytopathic effect after 5 days. The class given is functional, organism-based. Particulars: Human immunodeficiency virus 1, NL4-3, MT4, 120 h. The method in brief: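 HIV-1 NL4-3 titered in MT-4 cells after acute infection. Infected cells were exposed to various concentrations of compound and grown 5 days. Protection from virus-induced cytopathic effect was read as viable cell number by tetrazolium (MTT) colorimetry, giving EC50.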
For orientation: Cytopathic effects are the visible damage that an infection or toxin causes in cultured cells.

A short description of data set [2]: Cytotoxicity against human MT4 cells after 5 days by MTT assay. The class given is cell-based. The method in brief: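 Uninfected MT-4 cells exposed to various compound concentrations and allowed to proliferate 5 days. Viable cells quantified by tetrazolium-based colorimetric (MTT) method to give CC50.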
(In general: Tetrazolium dyes change colour on reduction, which living cells bring about.)

Data set [3] can be described thus: Selectivity index, ratio of CC50 for human MT4 cells to EC50 for HIV1 NL4-3. The class given is toxicity, cell-based. Particulars: read-out: Ratio CC50/EC50. An outline of the steps: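 SI taken as CC50 in uninfected MT-4 cells over EC50 against HIV-1 NL4-3. Both came from parallel 5-day MTT viability read-outs, in mock-infected and in infected cells exposed to various compound concentrations.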

The test system of data set [4] is Human immunodeficiency virus 1. As to the kind of experiment: Ratio of HEPT EC50 to compound EC50 for HIV1 NL4-3. The data set is classed as functional.

For `C[Si](C)(C)CCOCn1c(Sc2ccccc2)cc(=O)[nH]c1=O`, the EC50 in data set [1] is over 71 µM. The same compound registered a CC50 at 120 h in data set [2] of over 25 µg/mL.

For `C[Si](C)(C)CCOCn1c(Sc2cccc(N)c2)cc(=O)[nH]c1=O`, the EC50 in data set [1] is over 68 µM. In data set [2], this compound displayed a CC50 at 120 h of over 25 µg/mL.

With `C[Si](C)(C)CCOCn1c(Sc2c(Cl)cccc2Cl)cc(=O)[nH]c1=O`, the EC50 in data set [1] was over 25.2 µM. The compound also yielded a CC50 at 120 h in data set [2] of 10.6 µg/mL (≈ 25.3 µM).

On to `C[Si](C)(C)CCOCn1c(Sc2cccc(Cl)c2)cc(=O)[nH]c1=O`, for which, in data set [1], the EC50 was over 30 µM. This compound also came in with a CC50 at 120 h in data set [2] of 11.6 µg/mL (≈ 30.1 µM).

As for `CCOCn1c(Sc2ccccc2)cc(=O)[nH]c1=O`, the EC50 in data set [1] was over 90 µM. For the same compound, in data set [2], the CC50 at 120 h was over 25 µg/mL.

For `CCOCn1c(Sc2cccc(N)c2)cc(=O)[nH]c1=O`, the EC50 in data set [1] is over 85 µM. The compound also showed a CC50 at 120 h in data set [2] of over 25 µg/mL.

Consider `CCOCn1c(Sc2c(Cl)cccc2Cl)cc(=O)[nH]c1=O`, for which the EC50 in data set [1] was over 72 µM. Further, the CC50 at 120 h in data set [2] is over 25 µg/mL.

Take `CCOCn1c(Sc2cccc(Cl)c2)cc(=O)[nH]c1=O`: the EC50 in data set [1] was over 80 µM. In data set [2], this compound had a CC50 at 120 h of over 25 µg/mL.

For the compound `Cc1ccc(C)c(Cn2c(Sc3ccccc3)cc(=O)[nH]c2=O)c1`, in data set [1], the EC50 was over 74 µM. The CC50 at 120 h in data set [2] was over 25 µg/mL.

As to `Cc1ccc(C)c(Cn2c(Sc3cccc(N)c3)cc(=O)[nH]c2=O)c1`, in data set [1], the EC50 was over 71 µM. Besides, the CC50 at 120 h in data set [2] is over 25 µg/mL.

For the compound `Cc1ccc(C)c(Cn2c(Sc3c(Cl)cccc3Cl)cc(=O)[nH]c2=O)c1`, the EC50 in data set [1] was over 61 µM. This compound also showed a CC50 at 120 h in data set [2] of over 25 µg/mL.

Take `Cc1ccc(C)c(Cn2c(Sc3cccc(Cl)c3)cc(=O)[nH]c2=O)c1`: in data set [1], the EC50 is over 67 µM. Besides, in data set [2], the CC50 at 120 h was over 25 µg/mL.

In the case of `Cc1c(Sc2cccc(N)c2)n(COCC[Si](C)(C)C)c(=O)[nH]c1=O`, the EC50 in data set [1] is 1.15 µM. Besides, the selectivity ratio in data set [3] is over 57. This compound had a CC50 at 120 h in data set [2] of over 25 µg/mL.

`Cc1c(Sc2c(Cl)cccc2Cl)n(COCC[Si](C)(C)C)c(=O)[nH]c1=O`: the EC50 in data set [1] was over 21.3 µM. The same compound displayed a CC50 at 120 h in data set [2] of 9.2 µg/mL (≈ 21.2 µM).

`Cc1c(Sc2cccc(Cl)c2)n(COCC[Si](C)(C)C)c(=O)[nH]c1=O`: the EC50 in data set [1] is over 24.9 µM. For the same compound, the CC50 at 120 h in data set [2] is 9.9 µg/mL (≈ 24.8 µM).

On to `CCOCn1c(Sc2cccc(N)c2)c(C)c(=O)[nH]c1=O`, for which the EC50 in data set [1] turned out to be 1.3 µM. For the same compound, the selectivity ratio in data set [3] is over 63. The same compound showed a 50% cytotoxic concentration (CC50) at 120 h in data set [2] of over 25 µg/mL.

For `CCOCn1c(Sc2c(Cl)cccc2Cl)c(C)c(=O)[nH]c1=O`, the EC50 in data set [1] was 4.7 µM. Also, the selectivity ratio in data set [3] was over 15. The compound also had a CC50 at 120 h in data set [2] of over 25 µg/mL.

In the case of `CCOCn1c(Sc2cccc(Cl)c2)c(C)c(=O)[nH]c1=O`, the EC50 in data set [1] is 0.046 µM. In data set [3], the selectivity ratio was over 1670. The “Ratio EC50” value in data set [4] came to 67. The half-maximal cytotoxic concentration (CC50) at 120 h in data set [2] is over 25 µg/mL.

Regarding `Cc1ccc(C)c(Cn2c(Sc3ccccc3)c(C)c(=O)[nH]c2=O)c1`, in data set [1], the EC50 was determined as 3.57 µM. Besides, the selectivity ratio in data set [3] is over 20. Moreover, in data set [2], the CC50 at 120 h is over 25 µg/mL.

Take `Cc1ccc(C)c(Cn2c(Sc3cccc(N)c3)c(C)c(=O)[nH]c2=O)c1`: the EC50 in data set [1] amounted to 5.2 µM. For the same compound, the selectivity ratio in data set [3] was over 13. The compound further showed a CC50 at 120 h in data set [2] of over 25 µg/mL.

Regarding `Cc1ccc(C)c(Cn2c(Sc3c(Cl)cccc3Cl)c(C)c(=O)[nH]c2=O)c1`, in data set [1], the EC50 was over 59 µM. Moreover, the CC50 at 120 h in data set [2] was over 25 µg/mL.

On to `Cc1ccc(C)c(Cn2c(Sc3cccc(Cl)c3)c(C)c(=O)[nH]c2=O)c1`, for which the EC50 in data set [1] was 0.868 µM. In data set [3], the selectivity ratio is over 40. This compound also returned a CC50 at 120 h in data set [2] of 13.6 µg/mL (≈ 35.2 µM).

Consider `CCOCn1c(Sc2ccccc2)c(C)c(=S)[nH]c1=O`, for which the EC50 in data set [1] is 1.9 µM. Besides, the selectivity ratio in data set [3] is over 4. In data set [2], the CC50 at 120 h is 2.38 µg/mL (≈ 7.72 µM).

On to `CCOCn1c(Sc2cccc(Cl)c2)c(C)c(=S)[nH]c1=O`, for which, in data set [1], the EC50 was over 4.96 µM. In data set [2], this compound registered a CC50 at 120 h of 1.7 µg/mL (≈ 4.96 µM).

As for `Cc1c(Sc2ccccc2)n(COCC[Si](C)(C)C)c(=O)[nH]c1=O`, in data set [1], the EC50 was over 27.3 µM. Also, the CC50 at 120 h in data set [2] amounted to 9.9 µg/mL (≈ 27.2 µM).

For the compound `CCOCn1c(Sc2ccccc2)c(C)c(=O)[nH]c1=O`, in data set [1], the EC50 worked out at 0.086 µM. For the same compound, in data set [3], the selectivity ratio is over 1000. The “Ratio EC50” value in data set [4] amounted to 38. In data set [2], this compound displayed a CC50 at 120 h of over 25 µg/mL.

For `Cc1c(Sc2cccc(Cl)c2)n(COCCO)c(=O)[nH]c1=O`, in data set [1], the EC50 was 1.2 µM. Also, the selectivity ratio in data set [3] is over 60. The compound also displayed a CC50 at 120 h in data set [2] of over 25 µg/mL.

`O=C1Nc2ccc(Cl)cc2[C@@](C#CC2CC2)(C(F)(F)F)O1` [EFAVIRENZ] came in with a CC50 at 120 h in data set [2] of over 1 µg/mL.

With `Cc1c(Sc2ccccc2)n(COCCO)c(=O)[nH]c1=O` [HEPT], the EC50 in data set [1] was 3.28 µM. Besides, the selectivity ratio in data set [3] is over 25. This compound also gave a CC50 at 120 h in data set [2] of over 25 µg/mL.

In data set [2], `Cc1ccnc2c1NC(=O)c1cccnc1N2C1CC1` [NEVIRAPINE] returned a CC50 at 120 h of over 5 µg/mL.

Turning to `Cc1cn([C@H]2C[C@H](N=[N+]=[N-])[C@@H](CO)O2)c(=O)[nH]c1=O` [ZIDOVUDINE], the EC50 in data set [1] stood at 0.004 µM. Also, in data set [3], the selectivity ratio was over 1000. The same compound returned a CC50 at 120 h in data set [2] of over 1 µg/mL.
